Activity calls are given as the source filed them. The rule behind the calls is not given here.
How the values were obtained:
[1] = target: T1, Melanocyte-stimulating hormone receptor (Homo sapiens, UniProt Q01726); experiment: Displacement of [125I]-[Nle4, D-Phe7]alpha-MSH from human melanocortin 1 receptor expressed in HEK293 cells; assay type: cell-based
In short: (§1)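 Whole HEK293 cells stably expressing each hMCR, seeded 48 h before assay (50000 cells/well), washed in MEM with 25 mM bicarbonate. Cells incubated 40 min at 37 °C with unlabeled peptide plus [125I]-NDP-α-MSH (33.06 pM, 20000 cpm/well) in MEM, 25 mM HEPES pH 7.4, 0.2% BSA, 1 mM 1,10-phenanthroline, leupeptin, bacitracin. Cells washed, lysed with NaOH/Triton X-100, and gamma-counted. IC50 by nonlinear fit, two experiments in triplicate […].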
Target sequence in this assay (Q01726 whole entry): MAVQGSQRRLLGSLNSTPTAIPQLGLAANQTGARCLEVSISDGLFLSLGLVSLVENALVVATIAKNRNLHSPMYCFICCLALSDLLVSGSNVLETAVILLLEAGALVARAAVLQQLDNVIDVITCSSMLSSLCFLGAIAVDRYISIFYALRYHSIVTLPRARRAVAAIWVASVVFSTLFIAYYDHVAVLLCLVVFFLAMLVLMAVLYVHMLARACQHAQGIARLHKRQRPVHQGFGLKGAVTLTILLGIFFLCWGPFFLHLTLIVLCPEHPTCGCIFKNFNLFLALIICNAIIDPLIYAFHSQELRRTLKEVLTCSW

[2] = target: T1, Melanocyte-stimulating hormone receptor; experiment: Agonist activity at human melanocortin 1 receptor expressed in HEK293 cells assessed as cAMP accumulation at 10 uM; assay type: functional, cell-based
In short: (§2)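 cAMP accumulation assay in stably transfected HEK293 cells: 0.5 mM IBMX preincubation, 3 min ligand exposure at 37 °C, [3H]cAMP/PKA binding read-out against a standard curve. The cAMP produced at 10 μM ligand is expressed as percent of that produced by 10 μM MT-II (% max effect).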
Target sequence in this assay (Q01726 whole entry, looked up): as the sequence (Q01726 whole entry) above

[3] = target: T1, Melanocyte-stimulating hormone receptor; experiment: Agonist activity at human melanocortin 1 receptor expressed in HEK293 cells assessed as cAMP accumulation at 10 uM realtive to MT2; assay type: functional, cell-based; in short: as §2
Target sequence in this assay (Q01726 whole entry, looked up): as the sequence (Q01726 whole entry) above

[4] = target: T2, Melanocortin receptor 3 (Homo sapiens, UniProt P41968); experiment: Displacement of [125I]-[Nle4, D-Phe7]alpha-MSH from human melanocortin 3 receptor expressed in HEK293 cells at 10 uM; assay type: cell-based
[5] = target: T2, Melanocortin receptor 3; experiment: Agonist activity at human melanocortin 3 receptor expressed in HEK293 cells assessed as cAMP accumulation at 10 uM; assay type: functional, cell-based; in short: as §2
[6] = target: T2, Melanocortin receptor 3; experiment: Agonist activity at human melanocortin 3 receptor expressed in HEK293 cells assessed as cAMP accumulation at 10 uM realtive to MT2; assay type: functional, cell-based; in short: as §2
[7] = target: T3, Melanocortin receptor 4 (Homo sapiens, UniProt P32245); experiment: Displacement of [125I]-[Nle4, D-Phe7]alpha-MSH from human melanocortin 4 receptor expressed in HEK293 cells at 10 uM; assay type: cell-based
[8] = target: T3, Melanocortin receptor 4; experiment: Agonist activity at human melanocortin 4 receptor expressed in HEK293 cells assessed as cAMP accumulation at 10 uM; assay type: functional, cell-based; in short: as §2
[9] = target: T3, Melanocortin receptor 4; experiment: Agonist activity at human melanocortin 4 receptor expressed in HEK293 cells assessed as cAMP accumulation at 10 uM realtive to MT2; assay type: functional, cell-based; in short: as §2
[10] = target: T4, Melanocortin receptor 5 (Homo sapiens, UniProt P33032); experiment: Displacement of [125I]-[Nle4, D-Phe7]alpha-MSH from human melanocortin 5 receptor expressed in HEK293 cells at 10 uM; assay type: cell-based
[11] = target: T4, Melanocortin receptor 5; experiment: Agonist activity at human melanocortin 5 receptor expressed in HEK293 cells assessed as cAMP accumulation at 10 uM; assay type: functional, cell-based; in short: as §2
[12] = target: T4, Melanocortin receptor 5; experiment: Agonist activity at human melanocortin 5 receptor expressed in HEK293 cells assessed as cAMP accumulation at 10 uM realtive to MT2; assay type: functional, cell-based; in short: as §2
[13] = target: T1, Melanocyte-stimulating hormone receptor; experiment: Displacement of [125I]-[Nle4, D-Phe7]alpha-MSH from human melanocortin 1 receptor expressed in HEK293 cells at 10 uM; assay type: cell-based
Target sequence in this assay (Q01726 whole entry, looked up): as the sequence (Q01726 whole entry) above

[14] = target: T1, Melanocyte-stimulating hormone receptor; experiment: Agonist activity at human melanocortin 1 receptor expressed in HEK293 cells assessed as cAMP accumulation; assay type: functional, cell-based
In short: (§3)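 Stably transfected HEK293 cells seeded 48 h before assay (50000 cells/well), rinsed, preincubated 1 min at 37 °C in Earle's balanced salt solution with 0.5 mM IBMX, then given peptide at varying concentrations for 3 min at 37 °C. Stopped with ice-cold Tris/EDTA and boiling 7 min. cAMP measured by [3H]cAMP competition for PKA against a standard curve. EC50 by nonlinear least-squares fit, mean of two experiments in triplicate.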
Target sequence in this assay (Q01726 whole entry): as above

[15] = target: T2, Melanocortin receptor 3; experiment: Displacement of [125I]-[Nle4, D-Phe7]alpha-MSH from human melanocortin 3 receptor expressed in HEK293 cells; assay type: cell-based; in short: as §1
[16] = target: T2, Melanocortin receptor 3; experiment: Agonist activity at human melanocortin 3 receptor expressed in HEK293 cells assessed as cAMP accumulation; assay type: functional, cell-based; in short: as §3
[17] = target: T4, Melanocortin receptor 5; experiment: Displacement of [125I]-[Nle4, D-Phe7]alpha-MSH from human melanocortin 5 receptor expressed in HEK293 cells; assay type: cell-based; in short: as §1

T3 sequence (P32245 whole entry): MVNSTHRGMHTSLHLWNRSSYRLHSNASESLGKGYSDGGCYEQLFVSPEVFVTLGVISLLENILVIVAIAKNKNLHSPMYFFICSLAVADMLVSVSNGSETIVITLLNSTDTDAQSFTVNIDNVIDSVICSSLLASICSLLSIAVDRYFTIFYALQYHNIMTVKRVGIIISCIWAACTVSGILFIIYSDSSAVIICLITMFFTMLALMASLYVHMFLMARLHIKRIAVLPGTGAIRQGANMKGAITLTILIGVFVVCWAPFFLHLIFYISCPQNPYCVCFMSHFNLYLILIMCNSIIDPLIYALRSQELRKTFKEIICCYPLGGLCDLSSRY
T2 sequence (P41968 whole entry): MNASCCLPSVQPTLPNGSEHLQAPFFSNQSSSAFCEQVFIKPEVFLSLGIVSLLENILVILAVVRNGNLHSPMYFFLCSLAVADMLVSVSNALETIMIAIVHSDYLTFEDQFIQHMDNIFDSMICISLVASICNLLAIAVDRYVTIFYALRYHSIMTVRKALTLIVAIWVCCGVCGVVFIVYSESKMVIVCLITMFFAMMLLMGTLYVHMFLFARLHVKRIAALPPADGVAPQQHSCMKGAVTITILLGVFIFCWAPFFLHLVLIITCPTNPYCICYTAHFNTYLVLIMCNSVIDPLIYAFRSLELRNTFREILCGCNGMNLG
T4 sequence (P33032 whole entry): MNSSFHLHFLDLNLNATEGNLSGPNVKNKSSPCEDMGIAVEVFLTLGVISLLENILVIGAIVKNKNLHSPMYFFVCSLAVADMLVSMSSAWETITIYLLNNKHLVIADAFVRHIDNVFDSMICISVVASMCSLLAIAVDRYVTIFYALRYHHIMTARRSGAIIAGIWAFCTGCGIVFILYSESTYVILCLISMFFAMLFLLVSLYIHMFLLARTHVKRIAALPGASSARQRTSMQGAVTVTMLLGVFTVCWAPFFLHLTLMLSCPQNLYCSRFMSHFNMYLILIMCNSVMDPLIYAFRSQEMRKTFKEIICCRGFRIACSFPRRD

| Structure (SMILES) | Activity [2] | Activity [3] [%] | Activity [4] | Activity [5] | Activity [6] [%] | Activity [7] | Activity [8] | Activity [9] [%] | Activity [10] | Activity [11] | Activity [12] [%] | Activity [13] | further results |
| --- | --- | --- | --- | --- | --- | --- | --- | --- | --- | --- | --- | --- | --- |
| N=C(N)NCCC[C@@H]1NC(=O)[C@@H](Cc2ccccc2)NC(=O)[C@H]2CCCN2C(=O)c2cc([N+](=O)[O-])ccc2SC[C@@H](C(N)=O)NC(=O)[C@H](Cc2c[nH]c3ccccc23)NC1=O | inactive | 0 | inactive | inactive | 0 | inactive | inactive | 0 | inactive | inactive | 0 | – | IC50 ([1]; hek293): > 1500 nM |
| N=C(N)NCCC[C@@H]1NC(=O)[C@@H](Cc2ccccc2)NC(=O)[C@H](Cc2cnc[nH]2)NC(=O)c2cc([N+](=O)[O-])ccc2SC[C@@H](C(N)=O)NC(=O)[C@@H](Cc2ccccc2)NC1=O | inactive | 0 | inactive | inactive | 0 | inactive | inactive | 0 | inactive | inactive | 0 | inactive | – |
| N=C(N)NCCC[C@@H]1NC(=O)[C@@H](Cc2ccccc2)NC(=O)[C@H](Cc2cnc[nH]2)NC(=O)c2cc([N+](=O)[O-])ccc2SC[C@@H](C(N)=O)NC(=O)[C@H](Cc2ccccc2)NC1=O | inactive | 0 | inactive | inactive | 0 | inactive | inactive | 0 | inactive | inactive | 0 | – | IC50 [1]: > 1000 nM |
| N=C(N)NCCC[C@@H]1NC(=O)[C@@H](Cc2ccccc2)NC(=O)[C@H](Cc2cnc[nH]2)NC(=O)c2cc([N+](=O)[O-])ccc2SC[C@@H](C(N)=O)NC(=O)[C@H](Cc2ccc3ccccc3c2)NC1=O | – | 110 | – | – | > 100 | – | inactive | 3 | – | inactive | 0 | – | – |
| N=C(N)NCCC[C@@H]1NC(=O)[C@@H](Cc2ccccc2)NC(=O)[C@H]2C[C@@H](O)CN2C(=O)c2cc([N+](=O)[O-])ccc2SC[C@@H](C(N)=O)NC(=O)[C@H](Cc2c[nH]c3ccccc23)NC1=O | inactive | 0 | inactive | inactive | 0 | inactive | inactive | 0 | inactive | inactive | 0 | inactive | – |
| NC(=O)[C@@H]1CSc2ccc([N+](=O)[O-])cc2C(=O)N[C@@H](Cc2cnc[nH]2)C(=O)N[C@@H](Cc2ccc(N)cc2)C(=O)N[C@@H](CCCN=C(N)N)C(=O)N[C@@H](Cc2c[nH]c3ccccc23)C(=O)N1 | – | – | – | – | – | – | – | – | – | – | – | – | IC50 ([1]; hek293): > 10000 nM; EC50 ([14]; hek293): > 1 µM; IC50 ([15]; hek293): > 1000 nM; EC50 ([16]; hek293): 150 nM |
| N=C(N)NCCC[C@@H]1NC(=O)[C@@H](Cc2ccccc2)NC(=O)[C@H](Cc2cnc[nH]2)NC(=O)c2cc([N+](=O)[O-])ccc2SC[C@@H](C(N)=O)NC(=O)[C@@H](Cc2ccc3ccccc3c2)NC1=O | inactive | 0 | – | – | 75 | inactive | inactive | 0 | inactive | inactive | 0 | inactive | – |
| NCCCC[C@@H]1NC(=O)[C@@H](Cc2ccccc2)NC(=O)[C@H](Cc2cnc[nH]2)NC(=O)c2cc([N+](=O)[O-])ccc2SC[C@@H](C(N)=O)NC(=O)[C@H](Cc2c[nH]c3ccccc23)NC1=O | inactive | 0 | – | inactive | 0 | inactive | inactive | 0 | inactive | inactive | 0 | inactive | IC50 [15]: > 1000 nM |
| N=C(N)NCCC[C@H]1NC(=O)[C@@H](Cc2ccccc2)NC(=O)[C@H](Cc2cnc[nH]2)NC(=O)c2cc([N+](=O)[O-])ccc2SC[C@@H](C(N)=O)NC(=O)[C@H](Cc2c[nH]c3ccccc23)NC1=O | inactive | 0 | – | inactive | 0 | inactive | inactive | 0 | inactive | inactive | 0 | inactive | IC50 [15]: > 10000 nM |
| NC(=O)[C@@H]1CSc2ccc([N+](=O)[O-])cc2C(=O)N[C@@H](Cc2cnc[nH]2)C(=O)N[C@H](Cc2ccc3ccccc3c2)C(=O)N[C@@H](CCCN=C(N)N)C(=O)N[C@@H](Cc2c[nH]c3ccccc23)C(=O)N1 | – | – | – | – | – | – | – | – | – | – | – | – | IC50 [1]: 760 nM; EC50 [14]: > 10 µM; IC50 [15]: 190 nM; IC50 [17]: 760 nM |
| N=C(N)NCCC[C@@H]1NC(=O)[C@@H](Cc2ccc3ccccc3c2)NC(=O)[C@H](Cc2cnc[nH]2)NC(=O)c2cc([N+](=O)[O-])ccc2SC[C@@H](C(N)=O)NC(=O)[C@H](Cc2c[nH]c3ccccc23)NC1=O | – | > 100 | – | inactive | 0 | inactive | inactive | 0 | – | inactive | 0 | – | – |
| NC(=O)[C@@H]1CSc2ccc([N+](=O)[O-])cc2C(=O)N[C@@H](Cc2cnc[nH]2)C(=O)N[C@H](Cc2ccccc2)C(=O)N[C@@H](CCCN=C(N)N)C(=O)N[C@H](Cc2ccc3ccccc3c2)C(=O)N1 | – | – | – | – | – | – | – | – | – | – | – | – | IC50 [15]: > 8000 nM; EC50 [16]: 330 nM |
| N=C(N)NCCC[C@@H]1NC(=O)[C@H](Cc2ccc(N)cc2)NC(=O)[C@H](Cc2cnc[nH]2)NC(=O)c2cc([N+](=O)[O-])ccc2SC[C@@H](C(N)=O)NC(=O)[C@H](Cc2c[nH]c3ccccc23)NC1=O | – | 9 | – | – | 5 | inactive | inactive | 0 | inactive | inactive | 0 | – | – |
| NCCC[C@@H]1NC(=O)[C@@H](Cc2ccccc2)NC(=O)[C@H](Cc2cnc[nH]2)NC(=O)c2cc([N+](=O)[O-])ccc2SC[C@@H](C(N)=O)NC(=O)[C@H](Cc2c[nH]c3ccccc23)NC1=O | inactive | 0 | inactive | inactive | 0 | inactive | inactive | 0 | inactive | inactive | 0 | inactive | – |
| N=C(N)NCCC[C@@H]1NC(=O)[C@H](CCCNC(N)=O)NC(=O)[C@H](Cc2cnc[nH]2)NC(=O)c2cc([N+](=O)[O-])ccc2SC[C@@H](C(N)=O)NC(=O)[C@H](Cc2c[nH]c3ccccc23)NC1=O | inactive | 0 | inactive | inactive | 0 | inactive | inactive | 0 | inactive | inactive | 0 | inactive | – |
| N=C(N)NCCC[C@@H]1NC(=O)[C@@H](Cc2ccccc2)NC(=O)[C@H](Cc2cnc[nH]2)NC(=O)c2cc([N+](=O)[O-])ccc2SC[C@@H](C(N)=O)NC(=O)[C@H](Cc2c[nH]c3ccccc23)NC1=O | – | 100 | – | – | 100 | – | – | 100 | – | – | 100 | – | – |

From ChEMBL document CHEMBL1150264, “Design and microwave-assisted synthesis of novel macrocyclic peptides active at melanocortin receptors: discovery of potent and selective hMC5R receptor antagonists” (J Med Chem, 2008)
